In ChEMBL document CHEMBL4196179, “Synthesis and Pharmacological Evaluation of Noscapine-Inspired 5-Substituted Tetrahydroisoquinolines as Cytotoxic Agents” (J Med Chem, 2018):

How the values were obtained:
PANC-1 = test: Cell cycle arrest in human PANC1 cells assessed as increase in accumulation at G2/M phase at 10 uM after 18 hrs by Hoechst 33342 staining based FACS analysis relative to control; type: functional
How it was run: (§1)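 Cells seeded 48 h beforehand, treated 18 h with test compounds at 10 µM or vincristine at 100 nM, then trypsinised and stained with Hoechst 33342 for 60 min; FACS read at 450 nm; % G2/M increase calculated relative to 0.1% DMSO vehicle; mean ± SEM of three independent experiments.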

MCF7 [1] = test: Cell cycle arrest in human MCF7 cells assessed as increase in accumulation at G2/M phase at 10 uM after 18 hrs by Hoechst 33342 staining based FACS analysis relative to control; type: functional; how it was run: as §1
Sus scrofa = species on record: Sus scrofa; test: Stabilization of pig tubulin assessed as Vmax of tubulin polymerization at 10 uM after 60 mins turbidimetric analysis (reference value: 27 +/- 2 milliOD/min)
PC-3 = test: Cytotoxicity against human PC3 cells assessed as reduction in cell viability after 5 days by cellTiter-blue assay; type: functional, cell-based; conditions: PC-3, 120 h
MCF7 [2] = test: Cytotoxicity against human MCF7 cells assessed as reduction in cell viability after 5 days by cellTiter-blue assay; type: functional, cell-based; conditions: MCF7, 120 h

Q: How did the Activity (PANC-1) turn out when `CCNC(=O)N1CCc2c(Br)c3c(c(OC)c2C1c1ccc(OC)c(OC)c1)OCO3` (stereo not given) was run?
A: 11%

Q: And the Activity (MCF7 [1])?
A: -6%

Q: Which results are given for `COc1cccc(CC2c3c(c(Br)c4c(c3OC)OCO4)CCN2C)c1OC` (stereo not given)?
A: Activity (PANC-1): 8%; Activity (MCF7 [1]): 32%

Q: `CCNC(=O)N1CCc2c(Br)c3c(c(OC)c2C1Cc1ccc(OC)c(OC)c1)OCO3` (stereo not given) was tested. Which Activity (PANC-1) did it give?
A: -10%

Q: And the Activity (MCF7 [1])?
A: 12%

Q: For `CC(=O)O[C@H]1C(=O)[C@@]2(C)[C@H]([C@H](OC(=O)c3ccccc3)[C@]3(O)C[C@H](OC(=O)[C@H](O)[C@@H](NC(=O)c4ccccc4)c4ccccc4)C(C)=C1C3(C)C)[C@]1(OC(C)=O)CO[C@@H]1C[C@@H]2O`, which Vmax (milli optical density/minute) (Sus scrofa) is on record?
A: 76

Q: For `CCNC(=O)N1CCc2cc3c(c(OC)c2[C@@H]1[C@H]1OC(=O)c2c1ccc(OC)c2OC)OCO3`, which EC50 (PC-3) is on record?
A: 6.7 µM

Q: What about the EC50 (MCF7 [2]) of the same compound?
A: 3.6 µM

Q: Which Activity (PANC-1) does the source give for `CCNC(=O)N1CCc2c(Br)c3c(c(OC)c2C1Cc1ccccc1)OCO3` (stereo not given) here?
A: -8%

Q: And the Activity (MCF7 [1])?
A: 1%

Q: With `CCNC(=O)N1CCc2c(Br)c3c(c(OC)c2C1Cc1cc(OC)c(OC)c(OC)c1)OCO3` (stereo not given) as the compound, how does the Activity (PANC-1) read?
A: -4%

Q: And the Activity (MCF7 [1])?
A: 5%

Q: For `COc1ccc(CC2c3c(c(Br)c4c(c3OC)OCO4)CCN2C)cc1` (stereo not given), which Activity (PANC-1) is on record?
A: 226%

Q: And the Activity (MCF7 [1])?
A: 180%

Q: For `COc1cc(C2c3c(c(Br)c4c(c3OC)OCO4)CCN2C)cc(OC)c1OC` (stereo not given), which Activity (PANC-1) is on record?
A: 12%

Q: What about the Activity (MCF7 [1]) of the same compound?
A: 48%

Q: With `CCNC(=O)N1CCc2c(Br)c3c(c(OC)c2C1c1cccc(OC)c1OC)OCO3` (stereo not given) as the compound, how does the Activity (PANC-1) read?
A: 14%

Q: And the Activity (MCF7 [1])?
A: 19%

Q: What does the source list for `CCNC(=O)N1CCc2c(Br)c3c(c(OC)c2C1c1cc(OC)c(OC)c(OC)c1)OCO3` (stereo not given)?
A: Activity (PANC-1): 2%; Activity (MCF7 [1]): 3%

Q: Which Activity (PANC-1) does the source give for `COc1c2c(c(Br)c3c1C(Cc1ccccc1)N(C)CC3)OCO2` (stereo not given) here?
A: 13%

Q: And the Activity (MCF7 [1])?
A: 9%

Q: How did the Activity (PANC-1) turn out when `COc1ccc2c(c1OC)CC1c3c(c(Br)c4c(c3OC)OCO4)CCN1C2` (stereo not given) was run?
A: 9%

Q: What about the Activity (MCF7 [1]) of the same compound?
A: 28%
